Reference: ChEMBL document CHEMBL3817728, “Synthesis, Evaluation, and Mechanism Study of Novel Indole-Chalcone Derivatives Exerting Effective Antitumor Activity Through Microtubule Destabilization in Vitro and in Vivo” (J Med Chem, 2016)
pIC50: −log10 of the molar value.

Legend:
[1] = Metabolic stability in Sprague-Dawley rat liver microsomes assessed as compound remaining at 30 mins in presence of NADPH regenerating system by HPLC method; assay type: ADME; details: read-out: Stability
In short: (§1)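 Test compound incubated with rat liver microsomes at 37 ℃ in buffer containing an NADPH regenerating system for the stated time. Remaining parent compound was quantified by HPLC.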

[2] = Metabolic stability in Sprague-Dawley rat liver microsomes assessed as compound remaining at 60 mins in presence of NADPH regenerating system by HPLC method; assay type: ADME; details: read-out: Stability; in short: as §1
[3] = Metabolic stability in Sprague-Dawley rat liver microsomes assessed as compound remaining at 90 mins in presence of NADPH regenerating system by HPLC method; assay type: ADME; details: read-out: Stability; in short: as §1
[4] = Metabolic stability in Sprague-Dawley rat liver microsomes assessed as compound remaining at 120 mins in presence of NADPH regenerating system by HPLC method; assay type: ADME; details: read-out: Stability
In short: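 Rat liver microsomes incubated with compound at 37 ℃ for indicated times in buffer containing NADPH regenerating system; residual parent determined by HPLC.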

A549 [5] = assay: Cytotoxicity against human A549 cells assessed as cell viability after 48 hrs by MTT assay; assay type: functional, cell-based; details: A549, 48 h
In short: (§2)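 Cancer cell lines treated with compound for 48 h, and viability read by MTT assay. IC50 given as mean ± SD from at least three independent experiments.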

HeLa = assay: Cytotoxicity against human HeLa cells assessed as cell viability after 48 hrs by MTT assay; assay type: functional, cell-based; in short: as §2
[6] = Cytotoxicity against human Bel7402 cells assessed as cell viability after 48 hrs by MTT assay; assay type: functional, cell-based; details: Bel-7402, 48 h; in short: as §2
A2780 = assay: Cytotoxicity against human A2780 cells assessed as cell viability after 48 hrs by MTT assay; assay type: functional, cell-based; details: A2780, 48 h; in short: as §2
[7] = Cytotoxicity against human HCT8 cells assessed as cell viability after 48 hrs by MTT assay; assay type: functional, cell-based; details: HCT-8, 48 h; in short: as §2
[8] = Cytotoxicity against human A2780/TAX cells assessed as growth inhibition after 48 hrs by MTT assay; assay type: functional, cell-based
In short: (§3)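 Drug-resistant lines were tested by a 48 h MTT viability assay. IC50 was derived from dose-response curves and reported as mean ± SE of at least three independent experiments.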

[9] = Cytotoxicity against human HCT8/VCT cells assessed as growth inhibition after 48 hrs by MTT assay; assay type: functional, cell-based; in short: as §3
[10] = Cytotoxicity against human MCF7/DX cells assessed as growth inhibition after 48 hrs by MTT assay; assay type: functional, cell-based; in short: as §3
A549 [11] = assay: Antitumor activity against human A549 cells xenografted in BALB/c nude mouse assessed as tumor growth inhibition at 30 mg/kg, ip administered every other day for 1 month measured every other day post dose relative to vehicle-treated control; assay type: functional; details: read-out: TGI
Mus musculus = assay: Toxicity in BALB/c nude mouse xenografted with human A549 cells assessed as loss of body weight at 30 mg/kg, ip administered every other day for 1 month measured every other day post dose relative to vehicle-treated control; assay type: organism-based; details: in vivo
[12] = Solubility of the compound in sodium phosphate buffer at pH 7.4 at 25 +/- 1 degC; assay type: physicochemical
MCF7 = assay: Cytotoxicity against human MCF7 cells assessed as cell viability after 48 hrs by MTT assay; assay type: functional, cell-based; details: MCF7, 48 h; in short: as §2

Structure (SMILES) | remaining at 0.5 h [1] [%] | remaining at 1 h [2] [%] | remaining at 1.5 h [3] [%] | remaining at 2 h [4] [%] | pIC50 (A549 [5]) | pIC50 (HeLa) | pIC50 [6] | pIC50 (A2780) | pIC50 [7] | pIC50 [8] | pIC50 [9] | pIC50 [10] | inhibition in vivo at 30 mg/kg (A549 [11]) [%] | Activity (Mus musculus) | solubility [12] [mg/mL] | pIC50 (MCF7)
COc1ccc(/C=C\c2cc(OC)c(OC)c(OC)c2)cc1O [COMBRETASTATIN A4] | 68.1 | 28.6 | 23.1 | 20.7 | 8.30 | 7.92 | 8.52 | 8.05 | 8.77 | 7.24 | 8.30 | 7.57 | – | – | – | –
COc1ccc2c(/C=C(\C)C(=O)c3cc(OC)c(OC)c(OC)c3)cn(P(=O)([O-])[O-])c2c1.[Na+].[Na+] | – | – | – | – | 7.25 | 7.11 | 7.21 | 7.37 | 7.04 | – | – | – | 70.4 | Non-toxic | 125 | 7.42
